Assay results as given in ChEMBL document CHEMBL1152489, “Synthesis and biological evaluation of a novel series of 1,5-benzothiazepine derivatives as potential antimicrobial agents” (2009).
Calls of active or inactive are those of the source. No cut-off for these calls is given here.

system: Candida albicans; assay: Antifungal activity against Candida albicans ATCC 10231 at 200 ug/disk after 24 hrs by disk diffusion method; assay type: functional; settings: ATCC 10231, 24 h, read-out: IZ
Procedure, shortened: (§1)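 Disk diffusion on media seeded with the organism. Sterile paper discs (6 mm) carried test compound dissolved in DMSO at 12.5, 50, 100 or 200 µg/disc. DMSO-only discs served as controls. Plates were incubated 24 h at 37 °C. The read-out is the growth-inhibition zone diameter in mm, averaged over three trials (±1 mm).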

SMILES	zone of inhibition at 200 µg/disc
CC(=O)C1=C(C)Nc2cc(Cl)ccc2SC1c1ccc(Cl)cc1 (stereo not drawn)	13 mm
CC(=O)C1=C(C)Nc2cc(Cl)ccc2SC1c1ccc([N+](=O)[O-])cc1 (stereo not drawn)	14 mm
COc1ccc(C2Sc3ccccc3NC(C)=C2C(C)=O)cc1 (stereo not drawn)	11 mm
CCOC(=O)C1=C(C)Nc2ccccc2SC1c1ccc([N+](=O)[O-])cc1 (stereo not drawn)	7 mm
CC(=O)C1=C(C)Nc2cc(Cl)ccc2SC1c1ccc(Br)cc1 (stereo not drawn)	15 mm
CC(=O)C1=C(C)Nc2cc(Cl)ccc2SC1c1ccccc1 (stereo not drawn)	13 mm
CC(=O)C1=C(C)Nc2cc(Cl)ccc2SC1c1ccccc1Cl (stereo not drawn)	15 mm
CC(=O)C1=C(C)Nc2ccccc2SC1c1ccccc1 (stereo not drawn)	10 mm
CC(=O)C1=C(C)Nc2cc(Cl)ccc2SC1c1ccc(F)cc1 (stereo not drawn)	10 mm

system: Candida albicans; assay: Antifungal activity against Candida albicans ATCC 10231 at 100 ug/disk after 24 hrs by disk diffusion method; assay type: functional; settings: ATCC 10231, 24 h, read-out: IZ; procedure, shortened: as §1

SMILES	zone of inhibition at 100 µg/disc
CC(=O)C1=C(C)Nc2cc(Cl)ccc2SC1c1ccc(Cl)cc1 (stereo not drawn)	11 mm
CC(=O)C1=C(C)Nc2cc(Cl)ccc2SC1c1ccc([N+](=O)[O-])cc1 (stereo not drawn)	11 mm
COc1ccc(C2Sc3ccccc3NC(C)=C2C(C)=O)cc1 (stereo not drawn)	9 mm
CCOC(=O)C1=C(C)Nc2ccccc2SC1c1ccc([N+](=O)[O-])cc1 (stereo not drawn)	6.5 mm
CC(=O)C1=C(C)Nc2cc(Cl)ccc2SC1c1ccc(Br)cc1 (stereo not drawn)	11 mm
CC(=O)C1=C(C)Nc2cc(Cl)ccc2SC1c1ccccc1 (stereo not drawn)	9 mm
CC(=O)C1=C(C)Nc2cc(Cl)ccc2SC1c1ccccc1Cl (stereo not drawn)	12 mm
CC(=O)C1=C(C)Nc2ccccc2SC1c1ccccc1 (stereo not drawn)	7 mm
CC(=O)C1=C(C)Nc2cc(Cl)ccc2SC1c1ccc(F)cc1 (stereo not drawn)	9 mm

system: Candida albicans; assay: Antifungal activity against Candida albicans ATCC 10231 at 50 ug/disk after 24 hrs by disk diffusion method; assay type: functional; settings: not given; procedure, shortened: as §1

SMILES	inhibition zone (IZ)
CCOC(=O)C1=C(C)Nc2ccccc2SC1c1ccc([N+](=O)[O-])cc1 (stereo not drawn)	inactive
CC(=O)C1=C(C)Nc2ccccc2SC1c1ccccc1 (stereo not drawn)	inactive

same assay, conditions: ATCC 10231, 24 h, read-out: IZ

SMILES	zone of inhibition at 50 µg/disc
CC(=O)C1=C(C)Nc2cc(Cl)ccc2SC1c1ccc(Cl)cc1 (stereo not drawn)	10 mm
CC(=O)C1=C(C)Nc2cc(Cl)ccc2SC1c1ccc([N+](=O)[O-])cc1 (stereo not drawn)	9 mm
COc1ccc(C2Sc3ccccc3NC(C)=C2C(C)=O)cc1 (stereo not drawn)	8 mm
CC(=O)C1=C(C)Nc2cc(Cl)ccc2SC1c1ccc(Br)cc1 (stereo not drawn)	10 mm
CC(=O)C1=C(C)Nc2cc(Cl)ccc2SC1c1ccccc1 (stereo not drawn)	7 mm
CC(=O)C1=C(C)Nc2cc(Cl)ccc2SC1c1ccccc1Cl (stereo not drawn)	10 mm
CC(=O)C1=C(C)Nc2cc(Cl)ccc2SC1c1ccc(F)cc1 (stereo not drawn)	8 mm

system: Staphylococcus aureus; assay: Antibacterial activity against Staphylococcus aureus ATCC 25923 at 200 ug/disk after 24 hrs by disk diffusion method; assay type: functional; settings: ATCC 25923, 24 h, read-out: IZ; procedure, shortened: as §1

SMILES	zone of inhibition at 200 µg/disc
CC(=O)C1=C(C)Nc2cc(Cl)ccc2SC1c1ccc(Cl)cc1 (stereo not drawn)	10 mm
CC(=O)C1=C(C)Nc2cc(Cl)ccc2SC1c1ccc([N+](=O)[O-])cc1 (stereo not drawn)	11 mm
COc1ccc(C2Sc3ccccc3NC(C)=C2C(C)=O)cc1 (stereo not drawn)	10 mm
CCOC(=O)C1=C(C)Nc2ccccc2SC1c1ccc([N+](=O)[O-])cc1 (stereo not drawn)	7 mm
CC(=O)C1=C(C)Nc2cc(Cl)ccc2SC1c1ccc(Br)cc1 (stereo not drawn)	11 mm
CC(=O)C1=C(C)Nc2cc(Cl)ccc2SC1c1ccccc1 (stereo not drawn)	10 mm
CC(=O)C1=C(C)Nc2cc(Cl)ccc2SC1c1ccccc1Cl (stereo not drawn)	11 mm
CC(=O)C1=C(C)Nc2ccccc2SC1c1ccccc1 (stereo not drawn)	11 mm
CC(=O)C1=C(C)Nc2cc(Cl)ccc2SC1c1ccc(F)cc1 (stereo not drawn)	9 mm

system: Staphylococcus aureus; assay: Antibacterial activity against Staphylococcus aureus ATCC 25923 at 100 ug/disk after 24 hrs by disk diffusion method; assay type: functional; settings: ATCC 25923, 24 h, read-out: IZ; procedure, shortened: as §1

SMILES	zone of inhibition at 100 µg/disc
CC(=O)C1=C(C)Nc2cc(Cl)ccc2SC1c1ccc(Cl)cc1 (stereo not drawn)	7.5 mm
CC(=O)C1=C(C)Nc2cc(Cl)ccc2SC1c1ccc([N+](=O)[O-])cc1 (stereo not drawn)	7 mm
COc1ccc(C2Sc3ccccc3NC(C)=C2C(C)=O)cc1 (stereo not drawn)	7 mm
CCOC(=O)C1=C(C)Nc2ccccc2SC1c1ccc([N+](=O)[O-])cc1 (stereo not drawn)	6.5 mm
CC(=O)C1=C(C)Nc2cc(Cl)ccc2SC1c1ccc(Br)cc1 (stereo not drawn)	10 mm
CC(=O)C1=C(C)Nc2cc(Cl)ccc2SC1c1ccccc1 (stereo not drawn)	7 mm
CC(=O)C1=C(C)Nc2cc(Cl)ccc2SC1c1ccccc1Cl (stereo not drawn)	8 mm
CC(=O)C1=C(C)Nc2ccccc2SC1c1ccccc1 (stereo not drawn)	8 mm
CC(=O)C1=C(C)Nc2cc(Cl)ccc2SC1c1ccc(F)cc1 (stereo not drawn)	9 mm

system: Staphylococcus aureus; assay: Antibacterial activity against Staphylococcus aureus ATCC 25923 at 50 ug/disk after 24 hrs by disk diffusion method; assay type: functional; settings: not given; procedure, shortened: as §1

SMILES	inhibition zone (IZ)
CCOC(=O)C1=C(C)Nc2ccccc2SC1c1ccc([N+](=O)[O-])cc1 (stereo not drawn)	inactive

same assay, conditions: ATCC 25923, 24 h, read-out: IZ

SMILES	zone of inhibition at 50 µg/disc
CC(=O)C1=C(C)Nc2cc(Cl)ccc2SC1c1ccc(Cl)cc1 (stereo not drawn)	7 mm
CC(=O)C1=C(C)Nc2cc(Cl)ccc2SC1c1ccc([N+](=O)[O-])cc1 (stereo not drawn)	7 mm
COc1ccc(C2Sc3ccccc3NC(C)=C2C(C)=O)cc1 (stereo not drawn)	6.5 mm
CC(=O)C1=C(C)Nc2cc(Cl)ccc2SC1c1ccc(Br)cc1 (stereo not drawn)	9 mm
CC(=O)C1=C(C)Nc2cc(Cl)ccc2SC1c1ccccc1 (stereo not drawn)	7 mm
CC(=O)C1=C(C)Nc2cc(Cl)ccc2SC1c1ccccc1Cl (stereo not drawn)	7 mm
CC(=O)C1=C(C)Nc2ccccc2SC1c1ccccc1 (stereo not drawn)	6.5 mm
CC(=O)C1=C(C)Nc2cc(Cl)ccc2SC1c1ccc(F)cc1 (stereo not drawn)	8 mm

system: Staphylococcus epidermidis; assay: Antibacterial activity against Staphylococcus epidermidis ATCC 26069 at 200 ug/disk after 24 hrs by disk diffusion method; assay type: functional; settings: not given; procedure, shortened: as §1

SMILES	inhibition zone (IZ)
CCOC(=O)C1=C(C)Nc2ccccc2SC1c1ccc([N+](=O)[O-])cc1 (stereo not drawn)	inactive

same assay, conditions: ATCC 26069, 24 h, read-out: IZ

SMILES	zone of inhibition at 200 µg/disc
CC(=O)C1=C(C)Nc2cc(Cl)ccc2SC1c1ccc(Cl)cc1 (stereo not drawn)	10 mm
CC(=O)C1=C(C)Nc2cc(Cl)ccc2SC1c1ccc([N+](=O)[O-])cc1 (stereo not drawn)	11 mm
COc1ccc(C2Sc3ccccc3NC(C)=C2C(C)=O)cc1 (stereo not drawn)	10 mm
CC(=O)C1=C(C)Nc2cc(Cl)ccc2SC1c1ccc(Br)cc1 (stereo not drawn)	11 mm
CC(=O)C1=C(C)Nc2cc(Cl)ccc2SC1c1ccccc1 (stereo not drawn)	11 mm
CC(=O)C1=C(C)Nc2cc(Cl)ccc2SC1c1ccccc1Cl (stereo not drawn)	10 mm
CC(=O)C1=C(C)Nc2ccccc2SC1c1ccccc1 (stereo not drawn)	10 mm
CC(=O)C1=C(C)Nc2cc(Cl)ccc2SC1c1ccc(F)cc1 (stereo not drawn)	8 mm

system: Staphylococcus epidermidis; assay: Antibacterial activity against Staphylococcus epidermidis ATCC 26069 at 100 ug/disk after 24 hrs by disk diffusion method; assay type: functional; settings: not given; procedure, shortened: as §1

SMILES	inhibition zone (IZ)
CCOC(=O)C1=C(C)Nc2ccccc2SC1c1ccc([N+](=O)[O-])cc1 (stereo not drawn)	inactive

same assay, conditions: ATCC 26069, 24 h, read-out: IZ

SMILES	zone of inhibition at 100 µg/disc
CC(=O)C1=C(C)Nc2cc(Cl)ccc2SC1c1ccc(Cl)cc1 (stereo not drawn)	7.5 mm
CC(=O)C1=C(C)Nc2cc(Cl)ccc2SC1c1ccc([N+](=O)[O-])cc1 (stereo not drawn)	11 mm
COc1ccc(C2Sc3ccccc3NC(C)=C2C(C)=O)cc1 (stereo not drawn)	7 mm
CC(=O)C1=C(C)Nc2cc(Cl)ccc2SC1c1ccc(Br)cc1 (stereo not drawn)	10 mm
CC(=O)C1=C(C)Nc2cc(Cl)ccc2SC1c1ccccc1 (stereo not drawn)	8 mm
CC(=O)C1=C(C)Nc2cc(Cl)ccc2SC1c1ccccc1Cl (stereo not drawn)	7 mm
CC(=O)C1=C(C)Nc2ccccc2SC1c1ccccc1 (stereo not drawn)	7 mm
CC(=O)C1=C(C)Nc2cc(Cl)ccc2SC1c1ccc(F)cc1 (stereo not drawn)	8 mm

system: Staphylococcus epidermidis; assay: Antibacterial activity against Staphylococcus epidermidis ATCC 26069 at 50 ug/disk after 24 hrs by disk diffusion method; assay type: functional; settings: not given; procedure, shortened: as §1

SMILES	inhibition zone (IZ)
COc1ccc(C2Sc3ccccc3NC(C)=C2C(C)=O)cc1 (stereo not drawn)	inactive
CCOC(=O)C1=C(C)Nc2ccccc2SC1c1ccc([N+](=O)[O-])cc1 (stereo not drawn)	inactive
CC(=O)C1=C(C)Nc2ccccc2SC1c1ccccc1 (stereo not drawn)	inactive

same assay, conditions: ATCC 26069, 24 h, read-out: IZ

SMILES	zone of inhibition at 50 µg/disc
CC(=O)C1=C(C)Nc2cc(Cl)ccc2SC1c1ccc(Cl)cc1 (stereo not drawn)	7 mm
CC(=O)C1=C(C)Nc2cc(Cl)ccc2SC1c1ccc([N+](=O)[O-])cc1 (stereo not drawn)	10 mm
CC(=O)C1=C(C)Nc2cc(Cl)ccc2SC1c1ccc(Br)cc1 (stereo not drawn)	9 mm
CC(=O)C1=C(C)Nc2cc(Cl)ccc2SC1c1ccccc1 (stereo not drawn)	7 mm
CC(=O)C1=C(C)Nc2cc(Cl)ccc2SC1c1ccccc1Cl (stereo not drawn)	7 mm
CC(=O)C1=C(C)Nc2cc(Cl)ccc2SC1c1ccc(F)cc1 (stereo not drawn)	7 mm

system: Escherichia coli; assay: Antibacterial activity against Escherichia coli ATCC 44752 at 200 ug/disk after 24 hrs by disk diffusion method; assay type: functional, organism-based; settings: not given; procedure, shortened: as §1

SMILES	inhibition zone (IZ)
CC(=O)C1=C(C)Nc2cc(Cl)ccc2SC1c1ccc(Cl)cc1 (stereo not drawn)	inactive
CC(=O)C1=C(C)Nc2cc(Cl)ccc2SC1c1ccc([N+](=O)[O-])cc1 (stereo not drawn)	inactive
COc1ccc(C2Sc3ccccc3NC(C)=C2C(C)=O)cc1 (stereo not drawn)	inactive
CCOC(=O)C1=C(C)Nc2ccccc2SC1c1ccc([N+](=O)[O-])cc1 (stereo not drawn)	inactive
CC(=O)C1=C(C)Nc2cc(Cl)ccc2SC1c1ccc(Br)cc1 (stereo not drawn)	inactive
CC(=O)C1=C(C)Nc2cc(Cl)ccc2SC1c1ccccc1 (stereo not drawn)	inactive
CC(=O)C1=C(C)Nc2cc(Cl)ccc2SC1c1ccccc1Cl (stereo not drawn)	inactive
CC(=O)C1=C(C)Nc2ccccc2SC1c1ccccc1 (stereo not drawn)	inactive
CC(=O)C1=C(C)Nc2cc(Cl)ccc2SC1c1ccc(F)cc1 (stereo not drawn)	inactive

system: Escherichia coli; assay: Antibacterial activity against Escherichia coli ATCC 44752 at 100 ug/disk after 24 hrs by disk diffusion method; assay type: functional, organism-based; settings: not given; procedure, shortened: as §1

SMILES	inhibition zone (IZ)
CC(=O)C1=C(C)Nc2cc(Cl)ccc2SC1c1ccc(Cl)cc1 (stereo not drawn)	inactive
CC(=O)C1=C(C)Nc2cc(Cl)ccc2SC1c1ccc([N+](=O)[O-])cc1 (stereo not drawn)	inactive
COc1ccc(C2Sc3ccccc3NC(C)=C2C(C)=O)cc1 (stereo not drawn)	inactive
CCOC(=O)C1=C(C)Nc2ccccc2SC1c1ccc([N+](=O)[O-])cc1 (stereo not drawn)	inactive
CC(=O)C1=C(C)Nc2cc(Cl)ccc2SC1c1ccc(Br)cc1 (stereo not drawn)	inactive
CC(=O)C1=C(C)Nc2cc(Cl)ccc2SC1c1ccccc1 (stereo not drawn)	inactive
CC(=O)C1=C(C)Nc2cc(Cl)ccc2SC1c1ccccc1Cl (stereo not drawn)	inactive
CC(=O)C1=C(C)Nc2ccccc2SC1c1ccccc1 (stereo not drawn)	inactive
CC(=O)C1=C(C)Nc2cc(Cl)ccc2SC1c1ccc(F)cc1 (stereo not drawn)	inactive

system: Escherichia coli; assay: Antibacterial activity against Escherichia coli ATCC 44752 at 50 ug/disk after 24 hrs by disk diffusion method; assay type: functional, organism-based; settings: not given; procedure, shortened: as §1

SMILES	inhibition zone (IZ)
CC(=O)C1=C(C)Nc2cc(Cl)ccc2SC1c1ccc(Cl)cc1 (stereo not drawn)	inactive
CC(=O)C1=C(C)Nc2cc(Cl)ccc2SC1c1ccc([N+](=O)[O-])cc1 (stereo not drawn)	inactive
COc1ccc(C2Sc3ccccc3NC(C)=C2C(C)=O)cc1 (stereo not drawn)	inactive
CCOC(=O)C1=C(C)Nc2ccccc2SC1c1ccc([N+](=O)[O-])cc1 (stereo not drawn)	inactive
CC(=O)C1=C(C)Nc2cc(Cl)ccc2SC1c1ccc(Br)cc1 (stereo not drawn)	inactive
CC(=O)C1=C(C)Nc2cc(Cl)ccc2SC1c1ccccc1 (stereo not drawn)	inactive
CC(=O)C1=C(C)Nc2cc(Cl)ccc2SC1c1ccccc1Cl (stereo not drawn)	inactive
CC(=O)C1=C(C)Nc2ccccc2SC1c1ccccc1 (stereo not drawn)	inactive
CC(=O)C1=C(C)Nc2cc(Cl)ccc2SC1c1ccc(F)cc1 (stereo not drawn)	inactive
